Compound activity from PubChem.
This is a sample that favours compounds with a hit; in the whole collection about 2.2% have one here.
ASAP1 GAP inh: blocks human ASAP1-stimulated Arf1 GTP hydrolysis | Q9ULH1 | GDP FP detection | inhibition, % at 16.5 µM | 360,000 tested, 0.19% active | AID 624377; in the data active = inhibition above about 25%
Target sequence (Q9ULH1 325-724 limits assumed): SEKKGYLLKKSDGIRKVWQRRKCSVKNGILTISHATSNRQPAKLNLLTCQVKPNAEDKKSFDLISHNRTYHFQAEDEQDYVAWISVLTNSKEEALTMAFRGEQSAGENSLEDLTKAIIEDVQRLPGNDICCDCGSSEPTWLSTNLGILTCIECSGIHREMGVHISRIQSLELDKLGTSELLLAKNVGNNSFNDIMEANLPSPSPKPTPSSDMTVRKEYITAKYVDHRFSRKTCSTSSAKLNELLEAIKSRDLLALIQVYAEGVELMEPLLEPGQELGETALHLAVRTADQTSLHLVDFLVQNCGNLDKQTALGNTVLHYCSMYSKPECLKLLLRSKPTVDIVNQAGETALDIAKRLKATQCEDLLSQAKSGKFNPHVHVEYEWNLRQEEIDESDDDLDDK
NRP1-CendR mod: modulators of CendR peptide binding to human neuropilin-1. 360,000 tested, 0.85% active. inhibition, % at 25 µM. FAM-RPARPAR peptide binding to NRP-1, fluorescence polarization;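 active = inhibition or corrected inhibition above about 18%, plus a signal ratio from 0.5 to 1.5, limit read from the data, passing the limit was not always enough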
V-ATPase pHluor: regulators of yeast V-ATPase proton transport. 350,000 tested, 0.37% active. S. cerevisiae, pHLuorin cytosolic pH fluorescence. AID 504577. response, % at 10 µM; in the data active = response mostly above about 7.3%, no sharp cut-off; inactive = mostly below about 5.4%; note: actives read high
ARFGAP1 inh: inhibits rat ARF GTPase activating protein 1 | Q62848 | Arfgap1-stimulated ARF1 GTP hydrolysis, GDP FP detection | inhibition, % at 16.5 µM | 360,000 tested, 0.26% active | AID 651572;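 active = inhibition above a per-plate limit, mean inhibition of low control wells plus 3 SD, cut at about 25% in these data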
Target sequence (Q62848 1-136 limits assumed): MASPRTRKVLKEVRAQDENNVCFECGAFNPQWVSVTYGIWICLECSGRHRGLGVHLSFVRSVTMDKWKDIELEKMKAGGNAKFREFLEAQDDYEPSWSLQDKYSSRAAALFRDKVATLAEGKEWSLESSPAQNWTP
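Replicates: Single well per compound | Assay system: Truncated rat Arfgap1 GAP domain | Control set: No-Arfgap1 wells (100%) versus DMSO full-reaction wells (0%) | Times: Enzyme reaction 120 min at 25 °C after 20 min preincubation | Reagent: Human ARF1(Δ1-17)-GTP substrate | Measured by: Tracer-displacement fluorescence polarization with EDTA stop, 620/688 nm | Measure: Percent inhibition of Arfgap1-stimulated GTP hydrolysis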
Granule exo inh: blocks lytic granule exocytosis. inhibition, % at 10 µM. 360,000 tested, 0.66% active. TALL-104 LAMP-1 surface exposure, flow cytometry; cells stimulated with thapsigargin and PMA. AID 651702;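 active = inhibition above about 55%, limit read from the data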
Granule exo CP1: lytic granule exocytosis inhibition | inhibition, % at 10 µM | TALL-104 cells, LAMP-1 externalization, flow cytometry; stimulated with PMA plus thapsigargin | AID 651954 | shares compounds with Granule exo inh | 1,500 tested, 11% active; in the data active = inhibition above about 60%
Large screens that a line does not name were inactive (follow-up assays come after a bar, where shown).

Clc1cccc(Cl)c1CO/N=C/c1cccs1	none
Cc1ccc(-c2nnc(-c3ccc(NC(=O)c4ccco4)cc3)o2)cc1	Granule exo inh 88 | Granule exo CP1 inactive
CC1=C(C(=O)Nc2cccc(C(=O)NC3CCCCC3C)c2)SCCO1 (centres undefined)	none
Cc1cc(C(=O)CN2C(=O)NC(C)(c3ccc(F)c(F)c3)C2=O)c(C)n1C1CC1 (centres undefined)	Granule exo inh 60 | Granule exo CP1 inactive
O=S(=O)(Nc1cccc(S(=O)(=O)N2CCCCCC2)c1)c1ccccc1	Granule exo inh 74 | Granule exo CP1 inactive
COc1ccc(OC)c(Nc2c3c(nc4ccccc24)CCC3)c1	Granule exo inh 58 | Granule exo CP1 inactive
Fc1ccc(CNC2CCN(Cc3ccccc3)CC2)cc1	Granule exo inh 62 | Granule exo CP1 inactive
CCC1CCCCN1C(=S)NN=C(C)c1ccccn1 (centres undefined)	none (no result: NRP1-CendR mod, V-ATPase pHluor, Granule exo inh)
CCOC(=O)N1CCN(c2c(NCCN3CCN(Cc4ccccc4)CC3)c(=O)c2=O)CC1	none
Nc1ncn(C(=S)Nc2ccccc2)n1	none
C[C@H](O)[C@@H]1C(=O)N2CCc3c([nH]c4ccccc34)[C@@H]2C[C@@H]1N(C)C(=O)Nc1ccc(Br)cc1	none (no result: NRP1-CendR mod, V-ATPase pHluor, Granule exo inh)
CC(C)(C)[C@H]1COC(=O)[C@H](NC(=O)OCC2c3ccccc3-c3ccccc32)C/C=C\C[C@@H](CC(=O)N(CCO)Cc2ccccc2)C(=O)N1	none
COC(=O)C1=C(C)N(C)C(=NCc2ccccc2C(F)(F)F)NC1c1ccc(C(F)(F)F)cc1 (centres undefined)	none (no result: NRP1-CendR mod, V-ATPase pHluor, Granule exo inh)
CCCCn1cnc2c(c(-c3ccccc3)c(-c3ccccc3)n2Cc2ccco2)c1=N	Granule exo inh 64 | Granule exo CP1 inactive
CCOc1ccc(N(CC(=O)Nc2ccccc2OC)S(=O)(=O)c2ccccc2)cc1	Granule exo inh 65 | Granule exo CP1 inactive
CC1CCCCN1c1ncnc2ccccc12 (centres undefined)	none
Cc1ccc(C)c(NC(=O)COC(=O)c2cc(=O)c3ccccc3o2)c1	Granule exo inh 73 (no result: ASAP1 GAP inh, ARFGAP1 inh) | Granule exo CP1 inactive
COc1ccc(F)cc1-c1cc(NC(C)=O)c2ncc(-c3cccc(C(F)(F)F)c3)n2c1	Granule exo inh 58 (no result: V-ATPase pHluor) | Granule exo CP1 inactive
CN(Cc1ccccc1)c1ncnc2sccc12	Granule exo inh 57 | Granule exo CP1 inactive
O=C(Nc1ccccc1N1CCCC1)c1cc(Cl)ccc1Cl	none
CC(=O)c1ccc(-c2cc([C@H]3[C@H]4C=CC[C@@H](C)[C@@H]4C(=O)N3Cc3ccccc3)ccc2F)cc1	Granule exo inh 58 | Granule exo CP1 inactive
COc1ccc(NC(=O)COc2ccccc2C(=O)NCC(c2ccccc2)N(C)C)cc1Cl (centres undefined)	Granule exo inh 66 | Granule exo CP1 inactive
O=C(c1cccs1)N1CCCC(c2nc3c(nnn3Cc3c(Cl)cccc3Cl)c(=O)[nH]2)C1 (centres undefined)	Granule exo inh 77 | Granule exo CP1 inactive
C[C@@H]1CN([C@@H](C)CO)C(=O)CCCn2cc(nn2)CO[C@H]1CN(C)C(=O)Nc1ccc2c(c1)OCCO2	none (no result: NRP1-CendR mod, V-ATPase pHluor, Granule exo inh)
Cc1ccc2nc(Nc3nc(CSc4nnc(C)s4)cc(=O)[nH]3)nc(C)c2c1	none
Cc1cc(NCc2ccccc2)n2ncc(-c3ccccc3)c2n1	Granule exo inh 58 | Granule exo CP1 inactive
COc1cccc(NC(=O)NCCC2=CCCCC2)c1	none
Cc1[nH]c2ccccc2c1C(c1ccccn1)N1CCC(C(N)=O)CC1 (centres undefined)	Granule exo inh 57 | Granule exo CP1 inactive
O=C(C=Cc1ccc(OCc2ccccc2)cc1)c1c(F)cccc1F	none (no result: NRP1-CendR mod, V-ATPase pHluor, Granule exo inh)
COc1ccc(N2CCN(C(=O)CNC(=O)Cc3ccccc3)CC2)cc1	none
COC(=O)c1cc(NC(=O)CN(c2ccccc2OC)S(=O)(=O)c2ccccc2)ccc1Cl	Granule exo inh 68 | Granule exo CP1 inactive
O=C(CN1C(=O)C(=O)c2ccccc21)c1ccc(Cl)cc1	Granule exo inh 62.6 | Granule exo CP1 inactive
Clc1ncnc2c1oc1ccccc12	Granule exo inh 72 | Granule exo CP1 inactive
CC(=O)Nn1cnc2c(c1=O)C1(CCCC1)Cc1ccccc1-2	none
O=S(=O)(c1ccccc1)c1cc(O)ccc1O	none
NC(=O)c1ncn([C@@H]2O[C@H](C(=O)N[C@H](Cc3c[nH]c4ccccc34)C(=O)N3CCN(C(=O)N4CCOCC4)CC3)[C@@H](O)[C@H]2O)n1	none (no result: NRP1-CendR mod, V-ATPase pHluor, Granule exo inh)
CN(C)CCCNC(=S)NCC(c1ccc(Cl)cc1Cl)c1c[nH]c2ccccc12 (centres undefined)	Granule exo inh 92 | Granule exo CP1 77
COc1ccccc1OCCCCn1ncc2ccc(OC)c(OC)c2c1=O	Granule exo inh 77.6 | Granule exo CP1 inactive
COC(=O)Cc1c(CSc2ccccc2)oc2ccc(O)c(CN(C)C)c12	Granule exo inh 58 | Granule exo CP1 inactive
O=C(NC1CCCC1)c1ccc2c(c1)N(Cc1ccccc1)CCS2	Granule exo inh 70 | Granule exo CP1 inactive
Cc1c(NC(=O)CSc2nnc(-c3ccncc3)n2C)c(=O)n(-c2ccccc2)n1C	none
O=S1(=O)N[C@@H](Cc2ccccc2)COc2cccc(NCCO)c21	none (no result: NRP1-CendR mod, V-ATPase pHluor, Granule exo inh)
Cc1ccccc1-c1ccc2c(c1)[C@@H]1C[C@H]3[C@@H](CN1CC2)[C@H](C)OC(C1CCCCC1)N3C (some centres undefined)	none (no result: NRP1-CendR mod, V-ATPase pHluor, Granule exo inh)
CC(C)(c1ccccc1)c1ccc(OCC(O)CNC2CCN(Cc3ccccc3)CC2)cc1 (centres undefined)	Granule exo inh 61.6 | Granule exo CP1 85.0
CCOC(=O)C(C(=O)OCC)C(C(=O)OCC)N1CCOCC1 (centres undefined)	V-ATPase pHluor 12, Granule exo inh 88 | Granule exo CP1 inactive
COC(=O)CNC(c1ccccc1)c1cc(Br)ccc1NC(=O)CCN1CCOCC1 (centres undefined)	Granule exo inh 78 (no result: V-ATPase pHluor) | Granule exo CP1 inactive
CCOC(=O)[C@@H]1[C@H]2COc3ccccc3[C@@H]2N2C(=O)N(c3ccc(Cl)cc3)C(=O)[C@@]12C	Granule exo inh 116 | Granule exo CP1 inactive
COc1ccc(/C=C2\Oc3cc(OCC(=O)N4CCC[C@H]4C(=O)O)ccc3C2=O)cc1OC	none (no result: ASAP1 GAP inh, ARFGAP1 inh)
Cc1cccc(-c2onc3ccc(C(=O)/C=C/N(C)C)cc23)c1	none
CC(O)C(=O)N/N=C/c1cccc2ccccc12 (centres undefined)	none
Cc1c(C(=O)N(C)C2CCCCC2)sc2ncnc(N3CCN(c4ccccc4)CC3)c12	none
Nc1ccn([C@@H]2O[C@H](C(=O)N[C@H](Cc3ccccc3)C(=O)NCc3cccc4c3OCO4)[C@@H](O)[C@H]2O)c(=O)n1	none (no result: NRP1-CendR mod, V-ATPase pHluor, Granule exo inh)
COc1cc(OC)cc(C(=O)Nc2ccc(-c3nc4ccccc4o3)cc2)c1	Granule exo inh 100 | Granule exo CP1 inactive
Fc1ccccc1-c1nc(NC2CCCC2)c2ccccc2n1	none
CCOC(=O)CN1CCCc2nc(C)c(C)cc21	none (no result: NRP1-CendR mod, V-ATPase pHluor, Granule exo inh)
CN(Cc1ccccc1F)c1nc(-c2cccnc2)nc2ccccc12	Granule exo inh 100 | Granule exo CP1 inactive
O=C(Nc1ccc(F)cc1)C(=O)C1C(=O)Nc2ccccc21 (centres undefined)	none
